Measured values reported in article PMC3227224 (The Journal of neuroscience : the official journal of the …, 2011).

Test system: γ-secretase
Format: in vivo, J20 hAPP transgenic mice
In short: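 Mice of either sex, probe guide in left hippocampus (bregma −3.1 mm, 2.5 mm lateral, 1.2 mm below dura, 12° angle), freely moving in Raturn cages on 12 h light/dark. γ-Secretase inhibitor 3 mg/kg i.p. given during ongoing microdialysis; hourly dialysates in refrigerated collector. Aβ38/40/42 by multiplex electrochemiluminescence (C-terminal-specific capture, SULFO-TAG 6E10 detection), in duplicate; half-lives calculated.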

Compound: C[C@H](NC(=O)Cc1cc(F)cc(F)c1)C(=O)N[C@H]1N=C(c2ccccc2)c2ccccc2N(C)C1=O [Compound E]
- t1/2 of decline of total ISF Aβ after Compound E (3 mo tg (plaque-free) J20 mice, Compound E 3 mg/kg i.p. at time 0 h, ISF sampled hourly at 1 μl/min, Aβ ELISA): ~ 2 h
- ISF Aβ38, Aβ40 and Aβ42 after Compound E in young mice (young plaque-free (3 mo) tg mouse, first 5 h after Compound E 3 mg/kg i.p.): all 3 peptides fell together
